RAM inhibit: blocks the yeast RAM network | AID 868 | S. cerevisiae dse1pr::URA3 reporter, 5-FOA growth OD615, 2 d; analog-sensitive cbk1-as2 kinase mutant strain | hit rate 1.8% among 190,000 | inhibition, % at 50 µM;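 active = inhibition above a set limit, 3 SD over mean compound inhibition, cut at about 8.4% in these data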;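 note: 0% = DMSO-only wells with no growth and 100% = 10 µM 1-NA-PP1 full growth; inhibition rescues growth on 5-FOA so higher OD means more RAM inhibition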
Yeast lifespan up: extends the lifespan of yeast | S. cerevisiae growth with nicotinamide, OD615; deaD strain in restrictive glucose medium | inhibition of the nicotinamide effect, % at 10 µM | hit rate 0.68% among 130,000;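 active = inhibition above a set limit, placed 3 SD over the median of all compounds, cut at about 26% in these data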;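 note: 0% = nicotinamide-treated wells and 100% = cells grown without nicotinamide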
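assay system = DeaD-strain S. cerevisiae | measured by = absorbance at 615 nm | probe or stimulus = nicotinamide 1.5 mM | buffer or medium = CSMM-D glucose medium, restrictive | times = 48 h at 30 °C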
WT yeast gro inh: growth inhibition of WT yeast, mitochondrial fusion screen | inhibition, % at 10 µM | hit rate 2.1% among 190,000 | mitochondrial fusion phenotypic screen, WT strain; in the data active = inhibition above about 58%; tested in S. cerevisiae
DAT uptake mod: changed human dopamine transporter uptake under cocaine IC80; Q01959; LLC-PK1 hDAT cells, [14C]-dopamine uptake with cocaine IC80; actives deviate in either direction; B-score at 10 µM; hit rate 1.3% among 110,000; AID 449768;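 active = Z score or B-score, a plate-position-corrected score, falls beyond the plate's 99.7% confidence bounds, in either direction; inactive = both scores lie inside the 99.7% bounds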;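 note: scored against the spread of the other compound wells on the same plate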
Target sequence (Q01959 whole entry, looked up): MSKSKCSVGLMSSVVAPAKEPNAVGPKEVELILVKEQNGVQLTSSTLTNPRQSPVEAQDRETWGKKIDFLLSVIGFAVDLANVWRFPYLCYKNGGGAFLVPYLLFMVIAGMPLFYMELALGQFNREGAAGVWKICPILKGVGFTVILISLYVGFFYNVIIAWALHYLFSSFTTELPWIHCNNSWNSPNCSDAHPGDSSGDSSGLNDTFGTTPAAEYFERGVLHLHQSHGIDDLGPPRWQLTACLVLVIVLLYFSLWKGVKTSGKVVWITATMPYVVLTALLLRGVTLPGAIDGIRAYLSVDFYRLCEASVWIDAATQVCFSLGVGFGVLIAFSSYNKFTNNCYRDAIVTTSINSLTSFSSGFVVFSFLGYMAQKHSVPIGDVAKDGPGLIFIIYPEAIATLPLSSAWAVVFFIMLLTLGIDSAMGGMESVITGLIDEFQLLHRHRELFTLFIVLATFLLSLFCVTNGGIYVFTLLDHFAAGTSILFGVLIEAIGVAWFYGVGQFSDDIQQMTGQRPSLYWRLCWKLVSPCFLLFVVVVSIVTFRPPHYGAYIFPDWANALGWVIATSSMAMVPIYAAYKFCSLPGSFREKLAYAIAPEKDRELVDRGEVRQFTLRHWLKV
BB579 growth dn: reduces growth of yeast BB579 in restrictive medium; S. cerevisiae BB579 growth, OD615, 48 h; inhibition, % at 10 µM; hit rate 0.51% among 140,000; AID 804;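 active = inhibition above a set limit, 3 SD over the mean compound inhibition, cut at about 44% in these data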
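System: Saccharomyces cerevisiae DeaD strain BB579, replicative lifespan model yeast | Buffer or medium: Restrictive glucose-based CSMM-D medium | Times: 4 h preincubation and 48 h exposure at 30 °C | Detection: OD615 turbidity measurement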
Measles CPE: protection of cells from measles virus; Measles virus-infected cells, CPE protection, absorbance; protection (pct of control), % at 4 µM; hit rate 1.5% among 140,000; AID 841; in the data active = protection mostly above about 24%, no sharp cut-off; inactive = mostly below about 26%
Starred values were filed as active, the others as inactive; . = no result shown. Hits are enriched below; roughly 6.1% of the tested compounds scored in any of these assays.

SMILES | RAM inhibit | Yeast lifespan up | WT yeast gro inh | DAT uptake mod | BB579 growth dn | Measles CPE
O=C(C1=C[C@H](C2CCCCC2)C[C@H](OCc2ccc(CO)cc2)O1)N1CCOCC1 | -0.1 | . | 6.0 | 0.577 | . | .
Cn1nc(C(=O)OCc2ccc(F)cc2)c2ccccc2c1=O | 10.1* | . | 11.9 | . | . | .
C[C@@H]1CN(CCCn2c3ccccc3c3ccccc32)C[C@H](C)N1 | . | . | 33.5 | 0.202 | . | .
CN1CCc2c(sc3c2C(=O)NC(c2ccco2)N3)C1 (stereo not given) | -0.5 | -7.9 | -8.7 | 0.2 | -20.4 | 5.5
N#Cc1cc2c(nc1SCc1ccc(Cl)cc1)CCCC2 | 8.7* | . | 29.7 | -0.257 | -33.0 | 14.4
CC(SCc1ccccc1)C(=O)Nc1ccc(F)cc1 (stereo not given) | -1.0 | . | 10.7 | . | . | .
CCOC(=O)c1c(C)oc2c1c(C(c1cccnc1)N1CCOCC1)c(O)c1ccccc12 (stereo not given) | -0.8 | 40.4* | 62.0* | 1.23 | -16.3 | 3.6
O=C(/C=C/c1cc([N+](=O)[O-])ccc1OC(F)F)NCc1ccc(F)cc1 | 8.7* | -6.3 | 7.7 | 0.232 | -65.3 | 27.4
CN(CC(=O)Nc1ccc(Cl)c(Cl)c1)C(=O)C12CC3CC(CC(C3)C1)C2 | 1.7 | 1.0 | 75.6* | . | -15.8 | 4.4
CC1CC(=O)Nc2ccccc2N1C(=O)CN1CCN(C=O)CC1 (stereo not given) | 1.8 | . | -0.2 | . | . | .
O=C(Nc1cccc2ccccc12)NC1CCCc2ccccc21 (stereo not given) | 8.2 | -1.0 | 16.4 | 1.11 | -41.5 | 4.3
NCCS | 1.0 | 3.7 | 2.2 | -0.121 | -12.7 | 14.9
O=C(Nc1nc(-c2cccs2)c(-c2ccccc2)s1)c1ccco1 | 3.5 | -23.6 | 8.8 | 2.04 | -69.8 | 8.8
C=CCN1C(=O)C(Cc2ccccc2)SC1=Nc1ccc(C(=O)O)cc1 (stereo not given) | 1.7 | 0.7 | -6.1 | . | -2.5 | 17.6
COC(=O)c1cc(=O)n(Cc2ccc3c(c2)OCO3)c(=Nc2ccc(F)c(Cl)c2)s1 | 3.1 | -8.1 | 20.5 | 0.225 | 6.4 | 12.3
Cn1cc(Br)c(C(=O)Nc2sc3c(c2C(N)=O)CCC3)n1 | 0.0 | -12.8 | -5.7 | 0.0142 | -7.1 | 9.0
COc1ccc(Nc2nc(S(=O)(=O)c3ccc(C)cc3)c(Cl)s2)cc1 | 5.8 | -0.9 | 57.1 | . | -9.5 | 7.1
COCc1cc(C)nc(SCC(=O)Oc2ccccc2)c1C#N | 9.1* | . | 17.9 | . | . | .
C=CCNC1=C(Cl)C(=O)c2ccccc2C1=O | 2.5 | -7.0 | 17.2 | . | 60.2* | 26.6
CC(NC(=O)c1ccc([N+](=O)[O-])cc1[N+](=O)[O-])c1ccc(-c2ccccc2)cc1 (stereo not given) | 2.7 | 1.2 | 19.8 | . | -29.4 | 40.0*
COc1cccc(C=Nc2ccccc2C(=O)Nc2ccccc2)c1O | 4.0 | 0.5 | -16.9 | . | -15.5 | 21.1
CC(C)Cn1c(N)c(C(=O)COC(=O)CC23CC4CC(CC(C4)C2)C3)c(=O)n(C)c1=O | 3.3 | -9.8 | 85.3* | 1.34 | -59.8 | 21.6
CCOc1ccccc1-n1nnnc1SCc1nc2ccccc2s1 | 9.9* | 12.4 | 7.8 | . | -65.5 | 14.2
CCOC(=O)c1c(C)[nH]c(C)c1C(=O)COC(=O)c1nc2nccc(C)n2n1 | 1.9 | . | -11.4 | . | . | .
CCOc1ccc(-c2nc(-c3cccnc3)no2)cc1 | 0.1 | . | 8.9 | 0.159 | -27.5 | 34.4*
SMILES | RAM inhibit | Yeast lifespan up | WT yeast gro inh | DAT uptake mod | BB579 growth dn | Measles CPE
Nc1c(C(=O)NCc2ccc3c(c2)OCO3)c2nc3ccccc3nc2n1CCCN1CCOCC1 | 9.8* | -24.8 | -0.8 | 1.13 | -35.9 | 9.7
CCN(CC)c1ccc(C2C3CCCCC3(O)CCN2CC(=O)N2CCCCC2)cc1 (stereo not given) | 0.9 | -15.8 | 12.9 | -7.85* | -40.4 | 7.8
CCc1cc2ccc(C)cc2nc1SCC(=O)Nc1cc(OC)c(OC)cc1C(=O)O | -1.5 | 2.9 | -2.7 | . | -41.6 | 1.1
O=C(NN1C(=O)c2ccccc2C1=O)c1ccncc1 | 1.2 | . | -17.9 | . | . | .
O=C(NS(=O)(=O)Oc1cccc(Cl)c1Cl)OC[C@@H]1CCCN2CCCCC12 (stereo not given in full) | 2.3 | -2.3 | 0.6 | . | -55.1 | 7.2
Cc1ccnc(Nc2nc(-c3c(C)nc4sccn34)cs2)c1 | -1.1 | -10.4 | 80.7* | 0.791 | -34.7 | 15.3
CCOc1ccc(NC(=O)CSc2nnc(-c3ccccn3)n2N)cc1 | -0.2 | -16.1 | 3.0 | -0.279 | -25.3 | 3.3
CN1C=CC=C/C1=C1\SC(=S)N(c2ccccc2)C1=O | 0.5 | -1.7 | 66.0* | . | -22.5 | 8.3
COc1nccnc1NS(=O)(=O)c1ccc(NC(=O)c2cccc(C)c2)cc1 | 1.2 | . | 0.7 | . | . | .
CCOC(=O)C1CCN(S(=O)(=O)c2c(C)n[nH]c2C)CC1 | 1.4 | -25.9 | 66.9* | -0.0788 | -42.5 | 2.1
Cc1ccc(-c2c(C)n([O-])c3c([n+]2=O)CCCCC3)cc1 | 0.4 | 0.8 | -13.3 | . | -32.4 | 4.2
CCN(CC)c1nc(-c2ccccn2)nc(-c2ccccc2)c1C#N | -1.1 | . | 79.6* | . | . | .
COCCN(CCOC)S(=O)(=O)c1ccc(C(=O)Nc2nc(-c3ccccc3)c(C(=O)c3ccccc3)s2)cc1 | 4.0 | -1.5 | 5.5 | . | 1.2 | 7.5
CC(N=Cc1cccc(O)c1O)c1ccccc1 (stereo not given) | -0.8 | -10.3 | -1.6 | -0.277 | 96.5* | 19.9
CCc1[nH]nc2c1C(c1ccc(Br)s1)C(C#N)=C(N)O2 (stereo not given) | 0.3 | 57.5* | 12.0 | 1.18 | -26.4 | 20.7
COc1cc(Sc2ccc(C)cc2)c(OC)cc1N | 10.9* | -11.6 | 4.6 | 0.0429 | -23.0 | 4.5
COc1ccc(NC(=O)CSc2ccc3c(c2)OCCO3)cc1OC | 1.6 | -9.3 | 86.3* | -0.621 | -5.8 | 9.2
Cc1ccc(C)c(N(CC(N)=O)S(C)(=O)=O)c1 | 1.5 | -14.1 | 15.9 | -0.0147 | -31.7 | 49.6*
O=C(CSc1nnc(-c2cccs2)o1)NCc1ccco1 | 0.9 | . | 9.4 | . | . | .
CCNc1nc2nonc2nc1NCC | 2.6 | -9.3 | 7.8 | -0.0067 | -36.1 | 8.9
S=C1NC(c2cccs2)=CC(c2ccc(Br)cc2)N1 (stereo not given) | 0.9 | 5.5 | 71.9* | . | -35.1 | 11.6
O=C(c1ccccc1)n1nc(-c2ccccc2)nc1NCc1ccco1 | 10.2* | -6.7 | 64.0 | . | -11.8 | 18.7
Cc1ccc(C(Sc2ccccc2)C(Cn2cncn2)C(=O)c2ccccc2)cc1 (stereo not given) | 3.5 | 4.5 | 24.9 | 0.0874 | -30.9 | 1.9
COC(=O)c1c(NC(=O)c2nc3ccccc3s2)sc2c1CC(C)(C)NC2(C)C | 1.8 | . | 82.7* | . | . | .
CN(C)c1ccc(N=Nc2ccc(S(=O)(=O)O)cc2)c2ccccc12 | 10.3* | . | 5.9 | . | . | .

Bioassay records: PubChem, several laboratories
